Assay results: ChEMBL document CHEMBL1153829, “Exploiting chemical libraries, structure, and genomics in the search for kinase inhibitors” (Science, 1998)
pIC50: −log10 of the molar value. The source made the active and inactive calls. The rule behind the calls is not given here.

Experiments:
MRC5 [1] = assay: Cell cycle arrest in human MRC5 cells assessed as accumulation at G1/S phase at low concentration after 18 hrs by FACS analysis; type: functional, cell-based
MRC5 [2] = assay: Cell cycle arrest in human MRC5 cells assessed as accumulation at G1/S phase at high concentration after 18 hrs by FACS analysis; type: functional, cell-based
MRC5 [3] = assay: Cell cycle arrest in human MRC5 cells assessed as accumulation at G2/M phase at high concentration after 18 hrs by FACS analysis; type: functional, cell-based
[4] = target: Protein kinase C alpha type (Homo sapiens, UniProt P17252); assay: Inhibition of human PKCalpha
[5] = Inhibition of human cGMP-dependent protein kinase
[6] = target: Cyclin-dependent kinase 4/cyclin D1 (Homo sapiens, UniProt P11802); assay: Inhibition of human cdk4/cyclin D1; type: protein-complex assay
[7] = target: c-Jun N-terminal kinase, JNK (Homo sapiens, UniProt P45983+P53779+P45984); assay: Inhibition of human JNK
[8] = Inhibition of human Raf kinase
[9] = target: Glycogen synthase kinase-3 beta (Homo sapiens, UniProt P49841); assay: Inhibition of human GSK3-beta
[10] = Inhibition of human v-abl
[11] = target: T1, Protein kinase C beta type (Homo sapiens, UniProt P05771); assay: Inhibition of human PKCbeta2
Casein kinase 2 = Casein kinase 2 (Homo sapiens, UniProt P67870+P68400+P19784+Q8NEV1); assay: Inhibition of human casein kinase 2; type: protein assay
[12] = target: Protein kinase C delta type (Homo sapiens, UniProt Q05655); assay: Inhibition of human PKCdelta
[13] = target: Protein kinase C eta type (Homo sapiens, UniProt P24723); assay: Inhibition of human PKCeta
[14] = target: Protein kinase C gamma type (Homo sapiens, UniProt P05129); assay: Inhibition of human PKCgamma
[15] = target: T1, Protein kinase C beta type; assay: Inhibition of human PKCbeta1
[16] = target: Protein kinase C epsilon type (Homo sapiens, UniProt Q02156); assay: Inhibition of human PKCepsilon
[17] = Inhibition of human cAMP-dependent protein kinase
[18] = Inhibition of human casein kinase 1
[19] = target: Mitogen-activated protein kinase 3 (Homo sapiens, UniProt P27361); assay: Inhibition of human Erk1
[20] = target: Protein kinase C zeta type (Homo sapiens, UniProt Q05513); assay: Inhibition of human PKCzeta
[21] = target: Cyclin-dependent protein kinase PHO85 (Saccharomyces cerevisiae S288c, UniProt P17157); assay: Inhibition of yeast W303 Pho85 phosphorylation assessed as [32P] incorporation in histone H1 from [gamma32P]ATP by scintillation counting
Saccharomyces cerevisiae [22] = assay: Increase in PHO81 mRNA level in delta snq2, delta pdr5 and delta erg6 knock out yeast YRP1 at 25 µM after 2 hrs by high-density oligonucleotide array; type: functional, organism-based; settings: 25 M
How it was run: (§1)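 Drug-sensitized S. cerevisiae cultures grown to late logarithmic phase, then exposed to 25 μM inhibitor for 2 h. Polyadenylated mRNA isolated, converted to biotin-labeled cRNA and hybridized to a set of four high-density arrays carrying more than 260,000 25-nucleotide oligomers. Transcripts scored as changed when they shifted more than twofold in triplicate hybridizations for each of two independent experiments.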

Saccharomyces cerevisiae [23] = assay: Increase in PHO5 mRNA level in delta snq2, delta pdr5 and delta erg6 knock out yeast YRP1 at 25 µM after 2 hrs by high-density oligonucleotide array; type: functional, organism-based; how it was run: as §1
[24] = target: Serine/threonine-protein kinase CAK1 (Saccharomyces cerevisiae S288c, UniProt P43568); assay: Inhibition of yeast W303 Cak1 phosphorylation assessed as [32P] incorporation in histone H1 from [gamma32P]ATP by scintillation counting
Saccharomyces cerevisiae [25] = assay: Increase in PCL5 mRNA level in delta snq2, delta pdr5 and delta erg6 knock out yeast YRP1 at 25 µM after 2 hrs by high-density oligonucleotide array; type: functional, organism-based; how it was run: as §1
[26] = target: T2, Cyclin-dependent kinase 1 (Saccharomyces cerevisiae S288c, UniProt P00546); assay: Inhibition of yeast W303 cdc28 phosphorylation assessed as [32P] incorporation in histone H1 from [gamma32P]ATP by scintillation counting
[27] = target: Serine/threonine-protein kinase KIN28 (Saccharomyces cerevisiae S288c, UniProt P06242); assay: Inhibition of yeast W303 Kin28 phosphorylation assessed as [32P] incorporation in histone H1 from [gamma32P]ATP by scintillation counting
Saccharomyces cerevisiae [28] = assay: Increase in YBR296c mRNA level in delta snq2, delta pdr5 and delta erg6 knock out yeast YRP1 at 25 µM after 2 hrs by high-density oligonucleotide array; type: functional, organism-based; settings: 25 M; how it was run: as §1
[29] = target: Meiotic mRNA stability protein kinase SSN3 (Saccharomyces cerevisiae S288c, UniProt P39073); assay: Inhibition of yeast W303 Srb10 phosphorylation assessed as [32P] incorporation in histone H1 from [gamma32P]ATP by scintillation counting
Saccharomyces cerevisiae [30] = assay: Growth inhibition of delta snq2, delta pdr5 and delta erg6 knock out yeast YRP1 after 2 hrs; type: functional
Saccharomyces cerevisiae [31] = assay: Increase in PHO80 mRNA level in delta snq2, delta pdr5 and delta erg6 knock out yeast YRP1 at 25 µM after 2 hrs by high-density oligonucleotide array; type: functional, organism-based; how it was run: as §1
Saccharomyces cerevisiae [32] = assay: Increase in HSP12 mRNA level in delta snq2, delta pdr5 and delta erg6 knock out yeast YRP1 at 25 µM after 2 hrs by high-density oligonucleotide array; type: functional, organism-based; how it was run: as §1
Saccharomyces cerevisiae [33] = assay: Growth inhibition of delta snq2, delta pdr5 and delta erg6 knock out yeast YRP1 assessed as synchronization by FACS analysis; type: functional, organism-based
Saccharomyces cerevisiae [34] = assay: Increase in UB14 mRNA level in delta snq2, delta pdr5 and delta erg6 knock out yeast YRP1 at 25 µM after 2 hrs by high-density oligonucleotide array; type: functional, organism-based; how it was run: as §1
Saccharomyces cerevisiae [35] = assay: Increase in PHO84 mRNA level in delta snq2, delta pdr5 and delta erg6 knock out yeast YRP1 at 25 µM after 2 hrs by high-density oligonucleotide array; type: functional, organism-based; how it was run: as §1
Saccharomyces cerevisiae [36] = assay: Increase in CTT1 mRNA level in delta snq2, delta pdr5 and delta erg6 knock out yeast YRP1 at 25 µM after 2 hrs by high-density oligonucleotide array; type: functional, organism-based; settings: 25 M; how it was run: as §1
Saccharomyces cerevisiae [37] = assay: Increase in PHO8 mRNA level in delta snq2, delta pdr5 and delta erg6 knock out yeast YRP1 at 25 µM after 2 hrs by high-density oligonucleotide array; type: functional, organism-based; how it was run: as §1
Saccharomyces cerevisiae [38] = assay: Growth inhibition of delta snq2, delta pdr5 and delta erg6 knock out yeast YRP1 assessed as induction of uniform arrest morphology; type: functional, organism-based
Cdc2 [39] = target: T3, Cdc2 (Patiria pectinifera, UniProt Q17066); assay: Inhibition of starfish cdc2/cyclin B assessed as [32P] incorporation in histone H1 from 1.5 mM [gamma32P]ATP
[40] = target: T4, Cyclin-dependent kinase 2 (Homo sapiens, UniProt P24941); assay: Inhibition of human cdk2/cyclin A
[41] = target: T4, Cyclin-dependent kinase 2; assay: Inhibition of human cdk2/cyclin E
Cdc2 [42] = target: T3, Cdc2; assay: Inhibition of starfish cdc2/cyclin B assessed as [32P] incorporation in histone H1 from 150 µM [gamma32P]ATP
KM12 = assay: Growth inhibition human KM12 cells; type: functional
[43] = target: T2, Cyclin-dependent kinase 1; assay: Inhibition of Saccharomyces cerevisiae cdc28
NCI-H522 = assay: Growth inhibition human NCI-H522 cells; type: functional
[44] = Growth inhibition human NCI60 cells; type: functional
Insulin receptor = Insulin receptor (Homo sapiens, UniProt P06213); assay: Inhibition of human insulin receptor
[45] = target: Cyclin-dependent kinase 5/CDK5 activator 1 (Homo sapiens, UniProt Q00535); assay: Inhibition of human cdk5/p35; type: protein-complex assay
[46] = target: Cyclin-dependent kinase 1/cyclin B1 (Homo sapiens, UniProt P06493); assay: Inhibition of human cdc2/cyclin B assessed as [32P] incorporation in histone H1 from [gamma32P]ATP; type: protein-complex assay

T1 sequence (P05771 whole entry): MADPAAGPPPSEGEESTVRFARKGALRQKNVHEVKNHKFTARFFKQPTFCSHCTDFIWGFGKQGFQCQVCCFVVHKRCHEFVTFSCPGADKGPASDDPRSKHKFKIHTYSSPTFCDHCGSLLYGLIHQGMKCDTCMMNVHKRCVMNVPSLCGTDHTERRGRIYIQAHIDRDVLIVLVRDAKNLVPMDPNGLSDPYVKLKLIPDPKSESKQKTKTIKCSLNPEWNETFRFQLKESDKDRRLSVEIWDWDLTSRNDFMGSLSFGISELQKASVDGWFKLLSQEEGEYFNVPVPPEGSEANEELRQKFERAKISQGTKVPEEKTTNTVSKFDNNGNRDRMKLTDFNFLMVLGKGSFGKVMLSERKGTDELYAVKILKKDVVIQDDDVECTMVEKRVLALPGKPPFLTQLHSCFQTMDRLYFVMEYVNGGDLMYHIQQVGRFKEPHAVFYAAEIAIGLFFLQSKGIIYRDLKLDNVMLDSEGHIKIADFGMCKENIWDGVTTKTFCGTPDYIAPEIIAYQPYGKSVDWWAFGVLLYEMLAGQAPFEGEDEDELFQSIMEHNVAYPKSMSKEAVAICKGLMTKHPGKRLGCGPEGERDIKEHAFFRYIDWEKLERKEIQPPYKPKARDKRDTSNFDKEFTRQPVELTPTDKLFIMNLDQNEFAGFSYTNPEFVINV
T2 sequence (P00546 whole entry): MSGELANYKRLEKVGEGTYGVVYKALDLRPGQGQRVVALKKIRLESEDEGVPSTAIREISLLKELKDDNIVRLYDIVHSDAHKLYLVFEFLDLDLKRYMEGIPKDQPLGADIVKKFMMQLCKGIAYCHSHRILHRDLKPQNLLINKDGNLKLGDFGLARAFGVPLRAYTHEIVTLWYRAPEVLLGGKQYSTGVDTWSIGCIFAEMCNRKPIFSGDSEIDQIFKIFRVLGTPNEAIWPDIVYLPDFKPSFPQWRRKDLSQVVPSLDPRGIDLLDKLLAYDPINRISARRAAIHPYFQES
Mitogen-activated protein kinase 3, sequence (P27361 whole entry): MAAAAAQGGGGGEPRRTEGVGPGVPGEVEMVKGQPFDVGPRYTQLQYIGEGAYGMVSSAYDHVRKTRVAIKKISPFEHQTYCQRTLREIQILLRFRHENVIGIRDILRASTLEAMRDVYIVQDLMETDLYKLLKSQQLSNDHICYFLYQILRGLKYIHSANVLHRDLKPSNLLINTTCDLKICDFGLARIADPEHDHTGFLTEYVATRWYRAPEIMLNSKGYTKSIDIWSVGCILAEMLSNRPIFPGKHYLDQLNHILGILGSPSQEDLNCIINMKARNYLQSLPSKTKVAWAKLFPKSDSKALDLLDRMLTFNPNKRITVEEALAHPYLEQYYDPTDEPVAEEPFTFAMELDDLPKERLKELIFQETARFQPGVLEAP
Cyclin-dependent kinase 4/cyclin D1, sequence (P11802 whole entry): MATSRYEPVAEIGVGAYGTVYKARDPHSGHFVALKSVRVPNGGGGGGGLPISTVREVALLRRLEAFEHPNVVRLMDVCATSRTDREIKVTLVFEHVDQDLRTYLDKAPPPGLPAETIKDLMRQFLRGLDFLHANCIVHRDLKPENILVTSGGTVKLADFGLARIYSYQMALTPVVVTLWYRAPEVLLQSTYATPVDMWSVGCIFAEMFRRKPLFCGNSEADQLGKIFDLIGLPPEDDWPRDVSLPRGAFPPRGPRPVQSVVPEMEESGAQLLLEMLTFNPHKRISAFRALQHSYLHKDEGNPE
Cyclin-dependent kinase 4/cyclin D1, sequence (P24385 whole entry, further chain): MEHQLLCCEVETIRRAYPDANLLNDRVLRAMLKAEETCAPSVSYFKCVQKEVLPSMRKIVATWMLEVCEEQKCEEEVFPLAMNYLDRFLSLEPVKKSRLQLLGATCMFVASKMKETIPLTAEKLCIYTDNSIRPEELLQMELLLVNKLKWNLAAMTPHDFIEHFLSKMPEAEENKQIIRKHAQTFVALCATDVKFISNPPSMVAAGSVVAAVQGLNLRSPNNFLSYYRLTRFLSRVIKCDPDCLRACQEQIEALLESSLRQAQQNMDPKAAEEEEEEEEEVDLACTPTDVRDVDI
Glycogen synthase kinase-3 beta, sequence (P49841 whole entry): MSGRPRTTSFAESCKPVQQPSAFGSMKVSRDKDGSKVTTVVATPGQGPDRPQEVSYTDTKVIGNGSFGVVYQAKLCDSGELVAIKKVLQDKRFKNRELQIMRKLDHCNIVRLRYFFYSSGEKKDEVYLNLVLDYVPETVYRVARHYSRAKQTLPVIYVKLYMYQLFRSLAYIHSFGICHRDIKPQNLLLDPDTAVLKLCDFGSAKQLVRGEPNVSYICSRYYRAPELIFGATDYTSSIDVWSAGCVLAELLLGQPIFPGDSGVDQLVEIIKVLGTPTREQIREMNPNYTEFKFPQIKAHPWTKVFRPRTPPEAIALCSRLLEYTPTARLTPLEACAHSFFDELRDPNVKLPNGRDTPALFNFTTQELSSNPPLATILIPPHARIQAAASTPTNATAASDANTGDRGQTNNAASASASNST
Protein kinase C delta type, sequence (Q05655 whole entry): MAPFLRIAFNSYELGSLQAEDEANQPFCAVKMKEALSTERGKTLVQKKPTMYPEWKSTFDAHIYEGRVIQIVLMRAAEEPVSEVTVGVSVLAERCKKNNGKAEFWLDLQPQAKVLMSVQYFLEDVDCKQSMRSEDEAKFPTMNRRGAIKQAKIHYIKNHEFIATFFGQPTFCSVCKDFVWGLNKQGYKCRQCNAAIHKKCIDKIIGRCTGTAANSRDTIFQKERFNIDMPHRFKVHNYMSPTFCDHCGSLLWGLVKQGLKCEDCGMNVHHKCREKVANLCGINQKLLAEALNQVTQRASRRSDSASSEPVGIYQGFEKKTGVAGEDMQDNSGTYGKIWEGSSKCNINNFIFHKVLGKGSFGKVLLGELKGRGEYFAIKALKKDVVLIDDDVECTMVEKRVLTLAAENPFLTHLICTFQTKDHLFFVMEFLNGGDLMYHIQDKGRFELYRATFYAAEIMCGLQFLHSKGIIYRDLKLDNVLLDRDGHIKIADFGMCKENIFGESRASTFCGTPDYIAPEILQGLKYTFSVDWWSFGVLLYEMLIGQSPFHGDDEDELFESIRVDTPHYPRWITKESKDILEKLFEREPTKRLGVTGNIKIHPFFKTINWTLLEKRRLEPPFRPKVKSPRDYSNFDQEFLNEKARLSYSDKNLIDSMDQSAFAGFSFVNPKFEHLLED
Protein kinase C zeta type, sequence (Q05513 whole entry): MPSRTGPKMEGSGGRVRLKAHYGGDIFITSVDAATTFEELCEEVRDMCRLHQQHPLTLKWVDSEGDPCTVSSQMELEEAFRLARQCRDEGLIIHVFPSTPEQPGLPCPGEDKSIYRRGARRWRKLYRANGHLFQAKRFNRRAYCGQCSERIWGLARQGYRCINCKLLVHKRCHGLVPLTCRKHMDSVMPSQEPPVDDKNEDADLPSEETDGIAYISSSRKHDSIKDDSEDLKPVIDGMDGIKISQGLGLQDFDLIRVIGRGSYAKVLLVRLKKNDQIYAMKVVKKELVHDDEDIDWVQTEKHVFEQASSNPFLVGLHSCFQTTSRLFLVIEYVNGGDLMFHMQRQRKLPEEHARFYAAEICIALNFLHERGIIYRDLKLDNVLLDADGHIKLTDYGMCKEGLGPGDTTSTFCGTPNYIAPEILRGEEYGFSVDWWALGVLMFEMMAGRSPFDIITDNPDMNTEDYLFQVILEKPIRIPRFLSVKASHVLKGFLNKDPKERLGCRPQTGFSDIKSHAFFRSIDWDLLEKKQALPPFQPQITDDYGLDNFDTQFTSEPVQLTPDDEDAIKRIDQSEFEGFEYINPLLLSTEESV
T3 sequence (Q17066 whole entry): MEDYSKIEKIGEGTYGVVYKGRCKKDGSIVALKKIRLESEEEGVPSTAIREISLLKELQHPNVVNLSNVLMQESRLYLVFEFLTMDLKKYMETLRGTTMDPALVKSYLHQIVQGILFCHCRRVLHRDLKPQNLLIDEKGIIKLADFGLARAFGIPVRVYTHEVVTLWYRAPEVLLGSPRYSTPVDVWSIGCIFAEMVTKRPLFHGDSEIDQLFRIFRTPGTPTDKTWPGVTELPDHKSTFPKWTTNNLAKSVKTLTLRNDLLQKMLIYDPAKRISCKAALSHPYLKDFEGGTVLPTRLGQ
Serine/threonine-protein kinase KIN28, sequence (P06242 whole entry): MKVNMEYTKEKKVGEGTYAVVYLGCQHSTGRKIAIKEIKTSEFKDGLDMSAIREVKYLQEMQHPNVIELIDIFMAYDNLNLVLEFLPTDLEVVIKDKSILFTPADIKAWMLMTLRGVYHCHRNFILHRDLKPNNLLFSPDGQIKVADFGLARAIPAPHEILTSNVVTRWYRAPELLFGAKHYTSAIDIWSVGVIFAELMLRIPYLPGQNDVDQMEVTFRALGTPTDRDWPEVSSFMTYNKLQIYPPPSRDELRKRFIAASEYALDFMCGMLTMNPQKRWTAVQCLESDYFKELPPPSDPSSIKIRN

SMILES | pIC50 [4] | pIC50 [5] | pIC50 [6] | IC50 [7] [µM] | pIC50 [8] | pIC50 [9] | pIC50 [10] | pIC50 [11] | IC50 (Casein kinase 2) [µM] | pIC50 [12] | pIC50 [13] | pIC50 [14] | pIC50 [15] | pIC50 [16] | pIC50 [17] | pIC50 [18] | pIC50 [19] | pIC50 [20] | also measured
COc1ccc(CNc2nc(N(CCO)CCO)nc3c2ncn3C(C)C)cc1 |  |  |  |  |  |  |  |  |  |  |  |  |  |  |  |  |  |  | Activity (MRC5 [1]): Active; Activity (MRC5 [2]): Active; Activity (MRC5 [3]): Active
CC(C)[C@H](CO)Nc1nc(Nc2ccc(C(=O)O)c(Cl)c2)c2ncn(C(C)C)c2n1 [PURVALANOL B] | < 4.00 | < 4.00 | < 5.00 | > 10 | < 5.00 | < 5.00 | < 4.00 | < 4.00 | > 10 | < 4.00 | < 4.00 | < 4.00 | < 4.00 | < 4.00 | 5.42 | < 5.48 | 5.48 | < 4.00 | 
CC(C)n1cnc2c(N(C)c3cccc(Cl)c3)nc(NCCO)nc21 |  |  |  |  |  |  |  |  |  |  |  |  |  |  |  |  |  |  | pIC50 [21]: < 3.30; Activity (Saccharomyces cerevisiae [22]): inactive; Activity (Saccharomyces cerevisiae [23]): inactive; pIC50 [24]: < 3.30; Activity (Saccharomyces cerevisiae [25]): inactive; pIC50 [26]: < 3.30; pIC50 [27]: < 3.30; Activity (Saccharomyces cerevisiae [28]): inactive; pIC50 [29]: < 3.30; GI50 (Saccharomyces cerevisiae [30]): 200 µM; Activity (Saccharomyces cerevisiae [31]): inactive; Activity (Saccharomyces cerevisiae [32]): inactive; Activity (Saccharomyces cerevisiae [33]): inactive; Activity (Saccharomyces cerevisiae [34]): inactive; Activity (Saccharomyces cerevisiae [35]): inactive; Activity (Saccharomyces cerevisiae [36]): inactive; Activity (Saccharomyces cerevisiae [37]): inactive; Activity (Saccharomyces cerevisiae [38]): inactive
CC(C)[C@H](CO)Nc1nc(Nc2cccc(Cl)c2)c2ncn(C(C)C)c2n1 [PURVALANOLA] | < 5.00 | < 5.00 | 6.07 | > 1 | < 6.00 | < 5.00 | < 5.00 | < 5.00 | > 10 | < 4.00 | < 4.00 | < 5.00 | < 5.00 | < 4.00 | 5.05 | < 5.48 | 5.05 | < 4.00 | pIC50 (Cdc2 [39]): 6.30; pIC50 [40]: 7.15; pIC50 [41]: 7.46; pIC50 (Cdc2 [42]): 7.40; GI50 (KM12): 0.076 µM; pIC50 [43]: 7.10; GI50 (NCI-H522): 0.347 µM; GI50 [44]: 2 µM; pIC50 (Insulin receptor): 5.30; pIC50 [45]: 7.12
CC(C)n1cnc2c(Nc3cccc(Cl)c3)nc(NCCO)nc21 |  |  |  |  |  |  |  |  |  |  |  |  |  |  |  |  |  |  | pIC50 [46]: 6.47
